Reference: ChEMBL document CHEMBL3393007, “IND-2, a pyrimido[1″,2″:1,5]pyrazolo[3,4-b]quinoline derivative, circumvents multi-drug resistance and causes apoptosis in colon cancer cells” (Bioorg Med Chem, 2015)

Columns and labels:
[1] = system: HepG2; assay: Cytotoxicity against human HepG2 cells assessed as reduction in cell viability at 10 uM after 24 hrs by Celltiter-Glo luminescent cell viability assay; format: cell-based; conditions: hepg2, 24 h
Summary of the method: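 Viability of HepG2 cells was measured in parallel with the PXR reporter assay. Cells were transfected, plated at 10,000/well in phenol red-free DMEM with 5% charcoal/dextran-treated FBS, and treated 24 hr with 1 or 10 μM or DMSO. ATP was quantified by CellTiter-Glo luminescence. Means ± SD of triplicates, t-test versus DMSO.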

[2] = Cytotoxicity against mouse NIH/3T3 cells after 72 hrs by MTT assay; format: cell-based; conditions: NIH3T3, 72 h
Summary of the method: (§1)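 Seeding was 6×10^3 cells/well (MDCK, NIH/3T3, MCF-7, MDA-MB-231, LS-180, LS-174, LoVo, S1) after trypsinisation, in DMEM with 10% FBS. Compound at 0.1–100 μM for 72 hr, then MTT (4 mg/mL) for 4 hr. Formazan dissolved in DMSO, absorbance at 570 nm. IC50 by Bliss method; means ± SD, ≥3 experiments in triplicate.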

[3] = system: HEK293; assay: Cytotoxicity against HEK293 cells expressing pcDNA3.1 after 72 hrs by MTT assay; format: cell-based; conditions: Homo sapiens, HEK293, 72 h
Summary of the method: (§2)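 HCT-116, HCT-15, HT-29, DU-145, PC-3 or HEK293/pcDNA3.1 cells in DMEM with 10% FBS were trypsinised and seeded at 5×10^3 cells/well. They received compound at 0.1–100 μM for 72 hr, then MTT (4 mg/mL) for 4 hr. Formazan was dissolved in DMSO and A570 read. IC50 by Bliss method from survival curves; ≥3 experiments, each in triplicate.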

[4] = system: A2780; assay: Cytotoxicity against human A2780 cells after 72 hrs by MTT assay; format: functional, cell-based; conditions: A2780, 72 h
Summary of the method: (§3)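 MTT assay over 0.1–100 μM with a 72 hr exposure, then 4 hr with MTT (4 mg/mL). Formazan dissolved in DMSO, A570 read. IC50 from survival curves (Bliss method); three independent experiments in triplicate; 100 μM taken as cut-off.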

[5] = Cytotoxicity against human S1 cells after 72 hrs by MTT assay; format: functional, cell-based; conditions: S1, 72 h; summary of the method: as §1
[6] = system: 2008; assay: Cytotoxicity against human 2008 cells after 72 hrs by MTT assay; format: functional, cell-based; conditions: Homo sapiens, 2008, 72 h; summary of the method: as §3
[7] = system: HepG2; assay: Cytotoxicity against human HepG2 cells after 72 hrs by MTT assay; format: functional, cell-based; conditions: HepG2, 72 h; summary of the method: as §3
[8] = system: MCF7; assay: Cytotoxicity against human MCF7 cells after 72 hrs by MTT assay; format: functional, cell-based; conditions: MCF7, 72 h; summary of the method: as §1
[9] = Cytotoxicity against human PC3 cells after 72 hrs by MTT assay; format: functional, cell-based; conditions: PC-3, 72 h; summary of the method: as §2
[10] = system: MDCK; assay: Cytotoxicity against MDCK cells after 72 hrs by MTT assay; format: cell-based; conditions: Canis lupus familiaris; summary of the method: as §1
[11] = system: MDA-MB-231; assay: Cytotoxicity against human MDA-MB-231 cells after 72 hrs by MTT assay; format: functional, cell-based; conditions: MDA-MB-231, 72 h; summary of the method: as §1
[12] = system: DU-145; assay: Cytotoxicity against human DU145 cells after 72 hrs by MTT assay; format: functional, cell-based; conditions: DU-145, 72 h; summary of the method: as §2
[13] = Cytotoxicity against human HCT116 cells after 72 hrs by MTT assay; format: functional, cell-based; conditions: HCT-116, 72 h; summary of the method: as §2

SMILES | Activity [1] | IC50 [2] [µM] | IC50 [3] [µM] | IC50 [4] [µM] | IC50 [5] [µM] | IC50 [6] [µM] | IC50 [7] [µM] | IC50 [8] [µM] | IC50 [9] [µM] | IC50 [10] [µM] | IC50 [11] [µM] | IC50 [12] [µM] | IC50 [13] [µM]
CO[C@H]1/C=C/O[C@@]2(C)Oc3c(C)c(O)c4c(O)c(c(/C=N/N5CCN(C)CC5)c(O)c4c3C2=O)NC(=O)/C(C)=C\C=C\[C@H](C)[C@H](O)[C@@H](C)[C@@H](O)[C@@H](C)[C@H](OC(C)=O)[C@@H]1C [RIFAMPIN] | Toxic |  |  |  |  |  |  |  |  |  |  |  | 
Cc1cc(NCCCN(C)C)n2nc3nc4ccccc4cc3c2n1 |  | > 100 | 39.9 | 65.8 | 83.4 | 87.6 | 73.2 | > 100 | 60.5 |  |  |  | 
CCN(CC)CCNc1cc(C)nc2c3cc4ccccc4nc3nn12 |  | 48.2 |  | 87.5 | 44.6 | 78.1 | 67.4 | 53.5 | 62.5 | 41.6 | 58.8 |  | 
Cc1cc(NCCN(C)C)n2nc3nc4ccccc4cc3c2n1 |  | > 100 | 93.4 | > 100 | 69.8 | > 100 | > 100 |  | 79.8 | > 100 | 48.7 | 59.9 | 65.8
CCN(CC)CCCNc1cc(C)nc2c3cc4ccccc4nc3nn12 |  | > 100 | 41.8 | 55.7 | 53.7 | 65.3 | 89.9 |  | 78.5 |  | 34.6 |  | 
